In ChEMBL document CHEMBL1139836, “Development of orally bioavailable and CNS penetrant biphenylaminocyclopropane carboxamide bradykinin B1 receptor antagonists” (J Med Chem, 2007):
Where “and” joins values, the source holds several entries; their conditions need not be identical. Identical values can stand only once.

Columns and labels:
[1] = Half life in Sprague-Dawley rat at 10 mg/kg, po and 2 mg/kg, iv; format: ADME, organism-based; details: in vivo
Summary of the method: (§1)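 Sprague-Dawley rats, n = 3, dosed orally at 10 mg/kg and iv at 2 mg/kg. F% from oral versus iv exposure; half-life in hours, clearance in mL/min/kg.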

[2] = Oral bioavailability in Sprague-Dawley rat at 10 mg/kg, po and 2 mg/kg, iv; format: ADME, organism-based; details: in vivo; summary of the method: as §1
[3] = target: T1, B1 bradykinin receptor (Homo sapiens, UniProt P46663); test: Displacement of [3H]des-Arg10 Leu9 kallidin from human bradykinin B1 receptor expressed in CHO cells; format: cell-based
T1 sequence (P46663 whole entry): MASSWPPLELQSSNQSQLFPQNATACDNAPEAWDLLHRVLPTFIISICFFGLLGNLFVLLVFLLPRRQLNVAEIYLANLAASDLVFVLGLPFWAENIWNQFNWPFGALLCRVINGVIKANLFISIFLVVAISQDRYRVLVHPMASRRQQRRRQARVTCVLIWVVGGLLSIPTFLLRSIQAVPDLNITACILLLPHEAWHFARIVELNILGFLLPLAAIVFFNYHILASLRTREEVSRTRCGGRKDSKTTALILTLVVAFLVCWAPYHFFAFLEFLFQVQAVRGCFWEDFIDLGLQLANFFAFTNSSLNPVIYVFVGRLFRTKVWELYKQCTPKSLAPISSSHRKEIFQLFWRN
Summary of the method: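 Membranes from CHO cells stably expressing human B1, used at 0.2 mg/mL protein in pH 7.4 HEPES/NaCl/KCl buffer with 100 nM enalaprilat, 140 µg/mL bacitracin and 0.1% BSA. Radioligand 0.2 nM [3H]des-arg10 leu9 kallidin, 2% DMSO final, incubated 60 min at 22 °C, then filtered and counted. Nonspecific binding defined with 1 µM des-arg10 kallidin. Ki values, at least two experiments averaged.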

[4] = Clearance in Sprague-Dawley rat at 10 mg/kg, po and 2 mg/kg, iv; format: ADME, organism-based; details: in vivo; summary of the method: as §1
[5] = tested on: LLC-PK1; test: Ratio of transport from basolateral to apical over apical to basolateral in LLC-PK1 cells expressing human MDR1; format: ADME, cell-based, Sus scrofa; details: pig
Summary of the method: (§2)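 LLC-PK1 cells expressing human MDR1, grown in M199 with 10% FBS on 96-well filters and used on day 4. Equilibrated 30 min in HBSS with 1 mM HEPES, then test compound at 5 µM. 1 µM verapamil served as P-gp substrate control. Transport in both directions measured in triplicate by LC/MS/MS or scintillation.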

[6] = tested on: human MDR1 (P-gp); test: (§3) Apparent permeability in LLC-PK1 cells expressing human MDR1; format: ADME, cell-based, Sus scrofa; details: pig, LLC-PK1; summary of the method: as §2
[7] = target: T2, B2 bradykinin receptor (Homo sapiens, UniProt P30411); test: Inhibition of human bradykinin B2 receptor
T2 sequence (P30411 whole entry): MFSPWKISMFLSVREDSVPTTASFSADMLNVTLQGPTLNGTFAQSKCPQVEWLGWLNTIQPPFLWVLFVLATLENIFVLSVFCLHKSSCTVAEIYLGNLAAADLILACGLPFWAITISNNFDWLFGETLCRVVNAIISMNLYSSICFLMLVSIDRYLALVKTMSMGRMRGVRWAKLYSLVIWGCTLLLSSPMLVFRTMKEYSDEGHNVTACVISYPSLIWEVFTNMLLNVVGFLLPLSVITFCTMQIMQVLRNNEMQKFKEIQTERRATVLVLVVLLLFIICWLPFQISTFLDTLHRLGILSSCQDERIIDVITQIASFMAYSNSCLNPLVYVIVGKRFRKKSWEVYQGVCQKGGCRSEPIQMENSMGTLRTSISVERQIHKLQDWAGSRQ
Summary of the method: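 Human B2 receptor expressed in CHO cells, membrane binding with 1 nM [3H]bradykinin, 2% DMSO final, 60 min at 22 °C, then filtered and counted. Nonspecific binding defined with 1 µM bradykinin. Ki reported.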

[8] = Lipophilicity, Log P of the compound; format: physicochemical; details: octanol/water
[9] = Half life in rhesus monkey at 3 mg/kg, po and 1 mg/kg, iv; format: ADME, organism-based, Macaca mulatta; details: in vivo
Summary of the method: (§4)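 Rhesus monkeys, n = 2, dosed orally at 3 mg/kg and iv at 1 mg/kg. F%, half-life in hours, clearance in mL/min/kg.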

[10] = Clearance in Mongrel dog at 3 mg/kg, po and 1 mg/kg, iv; format: ADME, organism-based, Canis lupus familiaris; details: in vivo
Summary of the method: (§5)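 Mongrel dogs, n = 2, dosed orally at 3 mg/kg and iv at 1 mg/kg. F%, half-life in hours, clearance in mL/min/kg.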

[11] = Oral bioavailability in rhesus monkey at 3 mg/kg, po and 1 mg/kg, iv; format: ADME, organism-based, Macaca mulatta; details: in vivo; summary of the method: as §4
[12] = Clearance in rhesus monkey at 3 mg/kg, po and 1 mg/kg, iv; format: ADME, organism-based, Macaca mulatta; details: in vivo; summary of the method: as §4
[13] = target: T1, B1 bradykinin receptor; test: Activity at human bradykinin B1 receptor assessed as inhibition of Des-arg kallidin-induced increase of cytosolic calcium in CHO cells by FLIPR; format: functional, cell-based
Summary of the method: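 CHO cells stably expressing human B1 receptor, seeded 25 000/well and grown overnight at 37 °C, then loaded 60 min at 37 °C with 4 µM fluo-3 AM and 1 mM probenecid. Antagonist added 2 min before 3 nM des-arg10 kallidin, run at 37 °C. At least eight concentrations per curve give IC50. At least two experiments averaged.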

[14] = Half life in Mongrel dog at 3 mg/kg, po and 1 mg/kg, iv; format: ADME, organism-based, Canis lupus familiaris; details: in vivo; summary of the method: as §5
[15] = Oral bioavailability in Mongrel dog at 3 mg/kg, po and 1 mg/kg, iv; format: ADME, organism-based, Canis lupus familiaris; details: in vivo; summary of the method: as §5
[16] = tested on: Liver microsomes; test: Stability in human liver microsomes; format: ADME, Microsome
[17] = tested on: Liver microsomes; test: Stability in rat liver microsomes; format: ADME, Microsome
[18] = Stability in dog liver microsomes; format: ADME, Canis lupus familiaris, Microsome
[19] = Stability in monkey liver microsomes; format: ADME, Macaca mulatta, Microsome; details: rhesus monkey
[20] = Stability in rat hepatocytes; format: ADME, cell-based, Hepatocyte
[21] = Stability in human hepatocytes; format: ADME, cell-based, Hepatocyte
[22] = tested on: LLC-PK1; test: as §3; format: ADME, cell-based, Sus scrofa; details: pig, llc-pk1; summary of the method: as §2

| half-life [1] [h] | bioavailability [2] [%] | Ki [3] | clearance [4] [mL/min/kg] | Ratio [5] | Papp [6] [×10⁻⁶ cm/s] | IC50 [7] [nM] | SMILES | also measured |
| --- | --- | --- | --- | --- | --- | --- | --- | --- |
| 0.7 | 50 | 0.66 nM | 12 |  |  |  | C[C@@H](NC(=O)C1(NC(=O)C(F)(F)F)CC1)c1ccc(-c2cccc(Cl)c2-c2nnn(C)n2)cc1F |  |
| 1.44 | 14 | 0.13 nM | 25 | 8.6 | 25 |  | COC(=O)c1c(F)cccc1-c1ccc([C@@H](C)NC(=O)C2(NC(=O)CC(F)(F)F)CC2)c(F)c1 |  |
|  |  | 2.95 nM |  | 2.2 | 31 | > 10000 | COC(=O)c1c(F)cccc1-c1ccc(CNC(=O)C2(NC(=O)C(F)(F)C(F)(F)F)CC2)c(F)c1 |  |
|  |  | 0.54 nM |  | 2.8 | 21 | > 10000 | COC(=O)c1c(F)cccc1-c1ccc(CNC(=O)C2(NC(=O)C(Cl)Cl)CC2)c(F)c1 | logP [8]: 2.8 |
| 0.35 | 27 | 0.51 nM | 28 | 5.6 | 37 |  | Cc1noc(-c2c(F)cccc2-c2ccc([C@@H](C)NC(=O)C3(NC(=O)C(F)(F)F)CC3)c(F)c2)n1 | half-life [9]: 2.9 h; clearance [10]: 6 mL/min/kg; bioavailability [11]: 22%; clearance [12]: 15 mL/min/kg; IC50 [13]: 0.89 nM; half-life [14]: 3.9 h; bioavailability [15]: 35% |
|  |  | 13.5 nM |  | 3.4 | 33 | > 10000 | COC(=O)c1c(F)cccc1-c1ccc(CNC(=O)C2(NC(=O)C(F)F)CC2)c(F)c1 | logP [8]: 2.4 |
| 2.6 | 30 | 1.44 nM | 10 | 2 | 32 |  | C[C@@H](NC(=O)C1(NC(=O)C(F)(F)F)CC1)c1ccc(-c2cccc(F)c2C(F)(F)F)cc1F | IC50 [13]: 7.3 nM |
|  |  | 2.5 nM |  | 2.8 | 29 | > 10000 | COC(=O)c1c(F)cccc1-c1ccc(CNC(=O)C2(NC(=O)C(F)(F)Cl)CC2)c(F)c1 |  |
|  |  | 0.81 nM |  | 18.4 | 23 | > 10000 | COC(=O)c1c(F)cccc1-c1ccc(CNC(=O)C2(NC(=O)CC(F)(F)F)CC2)c(F)c1 | logP [8]: 2.9 |
|  |  | 22 nM |  |  |  |  | COC(=O)c1c(F)cccc1-c1ccc([C@H](C)NC(=O)C2(NC(=O)CC(F)(F)F)CC2)c(F)c1 |  |
|  |  | 0.4 nM |  | 3.2 | 31 |  | COC(=O)c1c(F)cccc1-c1ccc([C@@H](C)NC(=O)C2(NC(=O)C(F)F)CC2)c(F)c1 |  |
| 1.1 | 45 | 1.35 nM | 8.4 |  |  |  | CCOC(=O)c1c(Cl)cccc1-c1ccc([C@@H](C)NC(=O)C2(NC(=O)C(F)(F)F)CC2)c(F)c1 | IC50 [13]: 9.1 nM |
| 0.7 | 48 | 0.6 nM | 11 |  |  |  | C[C@@H](NC(=O)C1(NC(=O)C(F)(F)F)CC1)c1ccc(-c2cccc(F)c2-c2nnn(C)n2)cc1F | IC50 [13]: 0.65 nM |
|  |  | 0.93 nM |  | 8.6 | 21 |  | COC(=O)c1c(F)cccc1-c1ccc([C@@H](C)NC(=O)C2(NC(C)=O)CC2)c(F)c1 |  |
|  |  | 0.81 nM |  | 2.5 | 34 |  | COC(=O)c1c(F)cccc1-c1ccc([C@@H](C)NC(=O)C2(NC(=O)C(F)(F)Cl)CC2)c(F)c1 |  |
| 0.5 | 21 | 0.57 nM | 42 | 2.3 | 28 |  | COC(=O)c1c(F)cccc1-c1ccc([C@@H](C)NC(=O)C2(NC(=O)C(F)(F)F)CC2)c(F)c1 | half-life [9]: 2.2 h; Stability [16]: Stable; Stability [17]: Stable; clearance [10]: 21 mL/min/kg; Stability [18]: Stable; Stability [19]: Stable; Stability [20]: Stable; bioavailability [11]: 2%; clearance [12]: 28 mL/min/kg; Stability [21]: Stable; IC50 [13]: 1.9 nM; half-life [14]: 1.7 h; bioavailability [15]: 5% |
|  |  | 119 nM |  |  |  | > 10000 | COC(=O)c1c(F)cccc1-c1ccc(CNC(=O)C2(NC(=O)C(C)(Cl)Cl)CC2)c(F)c1 |  |
|  |  | 2.8 nM |  |  |  | > 10000 | COC(=O)c1c(F)cccc1-c1ccc(CNC(=O)C2(NC(=O)C(F)Cl)CC2)c(F)c1 (stereo unspecified) |  |
|  |  | 11.6 nM |  | 6.3 | 24 | > 10000 | COC(=O)c1c(F)cccc1-c1ccc(CNC(=O)C2(NC(C)=O)CC2)c(F)c1 |  |
|  |  | 1.95 nM |  | 1.6 | 27 |  | CCC(=O)c1c(Cl)cccc1-c1ccc([C@@H](C)NC(=O)C2(NC(=O)C(F)(F)F)CC2)c(F)c1 |  |
|  |  | 10.3 nM |  | 2.2 | 34 |  | COC(=O)c1ccccc1-c1ccc([C@@H](C)NC(=O)C2(NC(=O)C(F)(F)F)CC2)c(F)c1 |  |
|  |  | 62.5 nM |  | 15.5 | 19 |  | C[C@@H](NC(=O)C1(NC(=O)C(F)(F)F)CC1)c1ccc(-c2cccc(F)c2-c2nnnn2C)cc1F |  |
| 0.34 | 44 | 1.6 nM and 0.68 nM | 27 | 1.4 and 3.7 | 31 |  | COC(=O)c1c(F)cccc1-c1ccc([C@@H](C)NC(=O)C2(NC(=O)C(F)(F)C(F)(F)F)CC2)c(F)c1 | Papp [22]: 28 ×10⁻⁶ cm/s |

| SMILES | half-life [1] [h] | bioavailability [2] [%] | Ki [3] | clearance [4] [mL/min/kg] | Ratio [5] | Papp [6] [×10⁻⁶ cm/s] | IC50 [7] [nM] | also measured |
| --- | --- | --- | --- | --- | --- | --- | --- | --- |
| COC(=O)c1c(F)cccc1-c1ccc(CNC(=O)C2(NC(=O)C(F)(F)F)CC2)c(F)c1 |  |  | 1.47 nM |  | 4.1 | 23 | > 10000 | logP [8]: 2.7 |
